Experimental data collected from several papers.
Each line is one published result; the experiments were not run side by side.
Cell line: OVCAR-5
Read-out: cell growth or viability

Structure (SMILES)	test	conditions	quantity	result
COc1ccccc1/C=C/C(=O)c1ccc(OC)c(S(N)(=O)=O)c1	SRB	48 h	GI50	2200 nM
Cc1cc(C)n(C(=S)[S][Au][PH](CCCCCC[PH]([Au][S]C(=S)n2nc(C)cc2C)(c2ccccc2)c2ccccc2)(c2ccccc2)c2ccccc2)n1	–	–	GI50	1210 nM
CCN1CCN(Cc2ccc(Nc3ncc(F)c(-c4cc(F)c5nc(C)n(C(C)C)c5c4)n3)nc2)CC1	CCK-8	–	IC50	2500 nM
CC[C@@H]1C=CC(=O)O[C@@H]1C[C@@H](O)[C@H](C)[C@H](OC)[C@@H](C)Cc1ccc(F)cc1	MTT	48 h	GI50	75.3 nM
COc1cccc(Oc2ccccc2NC(=O)CNC(=O)c2cccc3ccccc23)c1	SRB	48 h	GI50	1120 nM
S=C([S][Au-][P+](CCCCCC[P+]([Au-][S]C(=S)n1cccn1)(c1ccccc1)c1ccccc1)(c1ccccc1)c1ccccc1)n1cccn1	–	–	GI50	3630 nM
COc1cc(-c2ccc(-c3ccc(C(=N)N)nc3)s2)cc(OC)c1OC	SRB	–	GI50	2100 nM
C/C=C/C[C@H](C)[C@@H](OC)[C@@H](C)[C@H](O)C[C@H]1OC(=O)C=C[C@H]1CC	MTT	48 h	GI50	21.9 nM
COc1ccc(-c2ccc(-c3ccc(C(=N)N)nc3)s2)cc1	SRB	–	GI50	1670 nM
COc1ccc(C(=O)/C=C/c2cccc(Cl)c2)cc1S(N)(=O)=O	SRB	48 h	GI50	1900 nM
CC[C@@H]1C=CC(=O)O[C@@H]1C[C@@H](O)[C@H](C)[C@H](O)[C@@H](C)Cc1ccc(F)cc1	MTT	48 h	GI50	16.5 nM
